pEC50, pIC50: −log10 of the molar value. Blank lines part the entries; values can stand above or below the compound they belong to. The source made the active and inactive calls. No cut-off for these calls is given here.
Assays:
Hepatitis B virus [1] = test: Antiviral activity against Hepatitis B genotype D virus infected in HepG2 2.2.15 cells assessed as inhibition of viral DNA incubated for 5 days by qPCR analysis; assay type: functional, cell-based; conditions: HepG2 2.2.15, 120 h
How it was run: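 HepG2.2.15 cells were incubated with compound for 5 days. HBV DNA was then purified from the culture supernatant and quantified by real-time PCR.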

[2] = Cytotoxicity against human HepG2 2.2.15 cells assessed as reduction in cell viability incubated for 5 days by MTT assay; assay type: cell-based; conditions: time 5 day
How it was run: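 HepG2.2.15 cells were incubated with compound, then cell viability was measured. Mean ± SD of three independent experiments.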

[3] = Half life in Sprague-Dawley rat at 5 mg/kg, po by LC-MS/MS analysis; assay type: ADME, organism-based; conditions: in vivo
How it was run: (§1)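 Male SD rats, 5 mg/kg given i.v. or p.o.; plasma concentration–time courses followed. Parameters: Tmax, Cmax, terminal T1/2, AUClast, AUC to infinity, total plasma clearance, Vss, oral bioavailability (Ft). Values are mean ± SD of at least three independent experiments.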

Cytochrome P450 2C9 = Cytochrome P450 2C9 (Homo sapiens, UniProt P11712); test: Inhibition of human liver microsome CYP2C9 using tolbutamide as substrate incubated for 20 mins by LC-MS/MS with HPLC analysis; assay type: ADME, microsomes
Chain of Cytochrome P450 2C9 (P11712 whole entry): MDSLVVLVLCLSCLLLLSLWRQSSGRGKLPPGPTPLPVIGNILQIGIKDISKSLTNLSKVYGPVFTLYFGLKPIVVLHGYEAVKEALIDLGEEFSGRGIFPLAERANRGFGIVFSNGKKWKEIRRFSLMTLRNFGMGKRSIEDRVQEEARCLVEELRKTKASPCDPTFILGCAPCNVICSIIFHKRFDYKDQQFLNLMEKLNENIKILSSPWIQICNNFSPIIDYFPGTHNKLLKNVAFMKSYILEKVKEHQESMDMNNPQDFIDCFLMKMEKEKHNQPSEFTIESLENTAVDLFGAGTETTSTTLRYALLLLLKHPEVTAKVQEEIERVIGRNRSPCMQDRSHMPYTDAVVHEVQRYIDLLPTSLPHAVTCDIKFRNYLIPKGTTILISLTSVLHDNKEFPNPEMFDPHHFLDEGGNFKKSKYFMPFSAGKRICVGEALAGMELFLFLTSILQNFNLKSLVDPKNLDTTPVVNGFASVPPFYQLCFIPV
How it was run: (§2)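 Cocktail-substrate assay in human liver microsomes; IC50 reported for CYP1A2, 2C9, 2C19, 2D6 and 3A4. n = 3, mean ± SD.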

[4] = Tmax in Sprague-Dawley rat at 5 mg/kg, po by LC-MS/MS analysis; assay type: ADME, organism-based; conditions: in vivo; how it was run: as §1
[5] = Protein binding in human plasma at 5 uM incubated for 4 hrs by LC-MS/MS analysis; assay type: ADME, cell-free; conditions: read-out: PPB (converted)
[6] = Metabolic stability in human liver microsomes assessed as half life at 1 uM incubated for 30 mins by LC-MS/MS analysis; assay type: ADME, Microsome
How it was run: (§3)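 Phase-I stability in rat or human liver microsomes, given as % remaining after 30 min, with half-life also derived. n = 3, mean ± SD.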

[7] = Metabolic stability in rat liver microsomes assessed as half life at 1 uM incubated for 30 mins by LC-MS/MS analysis; assay type: ADME, Microsome; how it was run: as §3
[8] = Metabolic stability in rat liver microsomes assessed as compound remaining at 1 uM incubated for 30 mins by LC-MS/MS analysis; assay type: ADME, Microsome; conditions: read-out: Stabilty; how it was run: as §3
[9] = Cmax in Sprague-Dawley rat at 5 mg/kg, po by LC-MS/MS analysis; assay type: ADME, organism-based; design: route oral, dose 5 mg/kg; conditions: in vivo; how it was run: as §1
[10] = Protein binding in rat plasma at 5 uM incubated for 4 hrs by LC-MS/MS analysis; assay type: ADME, cell-free; conditions: read-out: PPB (converted)
[11] = biological target: Voltage-gated inwardly rectifying potassium channel KCNH2 (Homo sapiens, UniProt Q12809); test: Inhibition of human ERG by fluorescence polarization assay
Chain of Voltage-gated inwardly rectifying potassium channel KCNH2 (Q12809 whole entry): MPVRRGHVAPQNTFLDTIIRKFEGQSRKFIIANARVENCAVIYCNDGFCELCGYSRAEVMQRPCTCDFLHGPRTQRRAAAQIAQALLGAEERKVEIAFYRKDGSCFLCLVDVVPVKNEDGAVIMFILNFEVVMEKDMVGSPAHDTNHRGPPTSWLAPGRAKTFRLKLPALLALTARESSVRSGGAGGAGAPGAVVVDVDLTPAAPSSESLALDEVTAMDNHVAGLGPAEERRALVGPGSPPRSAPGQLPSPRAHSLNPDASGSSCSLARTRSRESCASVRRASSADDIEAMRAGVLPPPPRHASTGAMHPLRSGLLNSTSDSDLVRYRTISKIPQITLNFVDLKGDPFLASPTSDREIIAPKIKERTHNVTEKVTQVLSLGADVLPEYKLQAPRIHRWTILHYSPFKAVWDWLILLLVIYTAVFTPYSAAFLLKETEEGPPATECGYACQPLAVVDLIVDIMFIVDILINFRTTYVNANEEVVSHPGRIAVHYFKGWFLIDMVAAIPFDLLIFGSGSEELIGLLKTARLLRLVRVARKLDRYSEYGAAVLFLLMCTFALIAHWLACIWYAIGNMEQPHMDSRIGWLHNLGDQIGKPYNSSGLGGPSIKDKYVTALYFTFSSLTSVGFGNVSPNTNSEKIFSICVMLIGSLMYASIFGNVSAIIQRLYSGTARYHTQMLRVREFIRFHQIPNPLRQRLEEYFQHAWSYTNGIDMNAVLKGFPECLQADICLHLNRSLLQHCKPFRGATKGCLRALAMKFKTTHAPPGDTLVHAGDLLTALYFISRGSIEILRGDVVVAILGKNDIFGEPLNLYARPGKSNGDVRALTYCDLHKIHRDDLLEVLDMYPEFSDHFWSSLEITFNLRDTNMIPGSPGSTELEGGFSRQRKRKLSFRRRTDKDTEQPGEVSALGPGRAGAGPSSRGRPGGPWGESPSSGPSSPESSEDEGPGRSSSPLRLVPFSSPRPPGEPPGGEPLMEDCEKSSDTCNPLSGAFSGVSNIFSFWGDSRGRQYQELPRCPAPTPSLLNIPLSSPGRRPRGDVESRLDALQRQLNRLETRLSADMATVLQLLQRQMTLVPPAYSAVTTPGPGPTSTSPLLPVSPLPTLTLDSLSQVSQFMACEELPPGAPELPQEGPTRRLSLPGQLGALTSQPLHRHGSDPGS

[12] = AUC (0 to infinity) in Sprague-Dawley rat at 5 mg/kg, po by LC-MS/MS analysis; assay type: ADME, organism-based; design: time infinity, route oral, dose 5 mg/kg; conditions: in vivo; how it was run: as §1
[13] = Clearance in Sprague-Dawley rat at 5 mg/kg, iv by LC-MS/MS analysis; assay type: ADME, organism-based; conditions: in vivo; how it was run: as §1
[14] = Selectivity index, ratio of CC50 for human […] cells to EC50 for Hepatitis B virus; assay type: toxicity; conditions: read-out: Ratio CC50/EC50
[15] = AUC (0 to infinity) in Sprague-Dawley rat at 5 mg/kg, iv by LC-MS/MS analysis; assay type: ADME, organism-based; design: time infinity, route intravenous, dose 5 mg/kg; conditions: in vivo; how it was run: as §1
Hepatitis B virus [16] = test: Induction of recombinant Hepatitis B virus HBc (1-149)-His protein self-assembly expressed in Escherichia coli BL21 (DE3) at 30 uM by TEM analysis relative to control; conditions: filed as modulator, time 3-5 day, TDE = time-dependent effect
[17] = AUClast in Sprague-Dawley rat at 5 mg/kg, po by LC-MS/MS analysis; assay type: ADME, organism-based; design: time 0 - last, route oral, dose 5 mg/kg; conditions: in vivo; how it was run: as §1
[18] = Stability in human plasma assessed as compound remaining at 5 uM incubated for 4 hrs by LC-MS/MS analysis; assay type: ADME, cell-free; conditions: read-out: Stabilty
How it was run: (§4)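 Incubated in rat or human plasma at 37 °C for 4 h; result is % compound remaining. n = 3, mean ± SD.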

Hepatitis B virus [19] = test: Induction of recombinant Hepatitis B virus HBc (1-149)-His protein self-assembly expressed in Escherichia coli BL21 (DE3) assessed as long rod-shaped particles at 30 uM after 3 to 5 days of incubation by TEM analysis relative to control; conditions: filed as modulator, time 3-5 day
Cytochrome P450 1A2 = biological target: T1, Cytochrome P450 1A2 (Homo sapiens, UniProt P05177); test: Inhibition of human liver microsome CYP1A2 using phenacetin as substrate incubated for 20 mins by LC-MS/MS with HPLC analysis; assay type: ADME, microsomes; how it was run: as §2
T1 sequence (P05177 whole entry): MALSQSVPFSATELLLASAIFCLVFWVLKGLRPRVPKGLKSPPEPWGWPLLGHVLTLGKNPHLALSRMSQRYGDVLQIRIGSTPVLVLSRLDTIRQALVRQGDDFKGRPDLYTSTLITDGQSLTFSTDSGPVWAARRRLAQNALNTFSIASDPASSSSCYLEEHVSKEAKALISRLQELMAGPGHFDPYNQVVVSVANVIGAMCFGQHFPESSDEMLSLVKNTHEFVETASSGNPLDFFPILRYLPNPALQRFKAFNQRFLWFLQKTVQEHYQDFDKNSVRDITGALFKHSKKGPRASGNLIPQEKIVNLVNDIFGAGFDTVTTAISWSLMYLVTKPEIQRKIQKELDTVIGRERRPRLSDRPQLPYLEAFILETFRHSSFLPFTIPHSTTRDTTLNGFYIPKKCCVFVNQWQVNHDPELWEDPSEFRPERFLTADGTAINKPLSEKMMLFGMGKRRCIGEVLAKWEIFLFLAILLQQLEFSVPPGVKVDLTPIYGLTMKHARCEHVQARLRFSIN

[20] = AUClast in Sprague-Dawley rat at 5 mg/kg, iv by LC-MS/MS analysis; assay type: ADME, organism-based; design: route intravenous, time 0 - last, dose 5 mg/kg; conditions: in vivo; how it was run: as §1
Cytochrome P450 3A4 = Cytochrome P450 3A4 (Homo sapiens, UniProt P08684); test: Inhibition of human liver microsome CYP3A4 using […] as substrate incubated for 20 mins by LC-MS/MS with HPLC analysis; assay type: ADME, microsomes; how it was run: as §2
Chain of Cytochrome P450 3A4 (P08684 whole entry): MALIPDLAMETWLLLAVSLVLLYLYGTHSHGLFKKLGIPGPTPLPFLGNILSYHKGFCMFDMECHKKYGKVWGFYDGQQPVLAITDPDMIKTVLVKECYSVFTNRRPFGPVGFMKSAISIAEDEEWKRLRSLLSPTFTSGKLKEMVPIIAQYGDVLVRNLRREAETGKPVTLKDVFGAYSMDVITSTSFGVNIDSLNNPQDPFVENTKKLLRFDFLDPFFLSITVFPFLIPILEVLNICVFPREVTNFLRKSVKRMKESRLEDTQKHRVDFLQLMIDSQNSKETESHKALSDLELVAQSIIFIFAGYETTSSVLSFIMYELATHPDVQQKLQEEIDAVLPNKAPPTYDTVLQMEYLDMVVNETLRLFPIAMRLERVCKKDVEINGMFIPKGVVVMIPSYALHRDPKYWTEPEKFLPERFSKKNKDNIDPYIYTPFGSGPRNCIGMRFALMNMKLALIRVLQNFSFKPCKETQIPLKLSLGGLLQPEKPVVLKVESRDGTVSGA

Hepatitis B virus [21] = test: Induction of recombinant Hepatitis B virus HBc (1-149)-His protein self-assembly expressed in Escherichia coli BL21 (DE3) assessed as short rod-shaped particles at 30 uM after 12 hrs of incubation by TEM analysis relative to control; conditions: filed as modulator
Hepatitis B virus [22] = test: Induction of recombinant Hepatitis B virus HBc (1-149)-His protein self-assembly expressed in Escherichia coli BL21 (DE3) assessed as spherical shaped particles at 30 uM after 12 hrs of incubation by TEM analysis relative to control; conditions: filed as modulator
Hepatitis B virus [23] = test: Induction of recombinant Hepatitis B virus HBc (1-149)-His protein self-assembly expressed in Escherichia coli BL21 (DE3) assessed as longer tubular shaped particles at 30 uM after 3 to 5 days of incubation by TEM analysis relative to control; conditions: filed as modulator, time 3-5 day
[24] = Volume of distribution at steady state in Sprague-Dawley rat at 5 mg/kg, iv by LC-MS/MS analysis; assay type: ADME, organism-based; conditions: in vivo, read-out: Vdss; how it was run: as §1
Cytochrome P450 2D6 = Cytochrome P450 2D6 (Homo sapiens, UniProt P10635); test: Inhibition of human liver microsome CYP2D6 using dextromethorphan as substrate incubated for 20 mins by LC-MS/MS with HPLC analysis; assay type: ADME, microsomes; how it was run: as §2
Chain of Cytochrome P450 2D6 (P10635 whole entry): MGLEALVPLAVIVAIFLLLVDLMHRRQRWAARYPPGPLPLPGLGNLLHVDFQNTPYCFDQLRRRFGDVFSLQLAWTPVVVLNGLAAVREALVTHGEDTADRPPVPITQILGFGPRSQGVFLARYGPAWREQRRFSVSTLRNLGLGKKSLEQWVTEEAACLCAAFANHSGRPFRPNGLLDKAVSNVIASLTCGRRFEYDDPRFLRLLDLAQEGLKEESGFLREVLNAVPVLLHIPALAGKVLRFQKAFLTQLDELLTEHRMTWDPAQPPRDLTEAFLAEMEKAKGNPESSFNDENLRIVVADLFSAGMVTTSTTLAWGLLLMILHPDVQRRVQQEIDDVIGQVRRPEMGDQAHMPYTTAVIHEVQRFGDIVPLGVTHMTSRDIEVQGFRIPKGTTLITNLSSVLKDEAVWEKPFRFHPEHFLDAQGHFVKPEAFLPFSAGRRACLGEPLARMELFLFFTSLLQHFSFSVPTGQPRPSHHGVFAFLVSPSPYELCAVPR

Cytochrome P450 2C19 = Cytochrome P450 2C19 (Homo sapiens, UniProt P33261); test: Inhibition of human liver microsome CYP2C19 using S-mephenytoin as substrate incubated for 20 mins by LC-MS/MS with HPLC analysis; assay type: ADME, microsomes; how it was run: as §2
Chain of Cytochrome P450 2C19 (P33261 whole entry): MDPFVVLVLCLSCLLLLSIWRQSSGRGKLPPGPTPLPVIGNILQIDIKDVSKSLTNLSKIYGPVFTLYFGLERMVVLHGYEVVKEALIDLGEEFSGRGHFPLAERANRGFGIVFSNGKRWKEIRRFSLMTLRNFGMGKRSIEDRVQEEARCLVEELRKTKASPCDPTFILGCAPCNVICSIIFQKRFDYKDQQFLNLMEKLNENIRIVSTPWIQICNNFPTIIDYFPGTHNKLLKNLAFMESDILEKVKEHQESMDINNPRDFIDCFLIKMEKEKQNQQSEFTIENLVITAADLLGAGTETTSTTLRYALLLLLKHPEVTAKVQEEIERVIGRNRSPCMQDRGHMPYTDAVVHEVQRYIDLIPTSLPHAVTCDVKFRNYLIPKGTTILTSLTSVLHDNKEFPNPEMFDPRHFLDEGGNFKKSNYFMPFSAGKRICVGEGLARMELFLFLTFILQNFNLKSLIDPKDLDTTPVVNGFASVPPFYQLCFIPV

[25] = Half life in Sprague-Dawley rat at 5 mg/kg, iv by LC-MS/MS analysis; assay type: ADME, organism-based; conditions: in vivo; how it was run: as §1
[26] = Oral bioavailability in Sprague-Dawley rat at 5 mg/kg by LC-MS/MS analysis; assay type: ADME, organism-based; conditions: in vivo; how it was run: as §1
[27] = Stability in rat plasma assessed as compound remaining at 5 uM incubated for 4 hrs by LC-MS/MS analysis; assay type: ADME, cell-free; conditions: read-out: Stabilty; how it was run: as §4
[28] = Metabolic stability in human liver microsomes assessed as compound remaining at 1 uM incubated for 30 mins by LC-MS/MS analysis; assay type: ADME, Microsome; conditions: read-out: Stabilty; how it was run: as §3

pEC50 (Hepatitis B virus [1]): < 5.48
Structure (SMILES): Nc1cc(F)c(S(=O)(=O)N2CCC(O)CC2)cc1C(=O)Nc1ccc(C(F)(F)F)c(Cl)c1
CC50 at 120 h [2]: 8.7 µM

pEC50 (Hepatitis B virus [1]): < 5.48
Structure (SMILES): Nc1cc(F)c(S(=O)(=O)N2CCC(O)CC2)cc1C(=O)Nc1ccc(Cl)c(C(F)(F)F)c1
CC50 at 120 h [2]: 17.8 µM

pEC50 (Hepatitis B virus [1]): 5.66
Structure (SMILES): Nc1cc(F)c(S(=O)(=O)N2CCC(O)CC2)cc1C(=O)Nc1ccc(F)c(C(F)(F)F)c1
selectivity ratio [14]: 21.7 | CC50 at 120 h [2]: 47.3 µM

Second part, the compound before the results:

Structure (SMILES): Nc1cc(F)c(S(=O)(=O)N2CCC(O)CC2)cc1C(=O)Nc1ccc(F)c(F)c1
half-life [3]: 230 min | pIC50 (Cytochrome P450 2C9): 4.60 | Tmax [4]: 1.67 h | fraction unbound at 4 h, 5 µM [5]: 0.035 | half-life at 1 µM [6]: 74.4 min | half-life at 1 µM [7]: 52 min | pEC50 (Hepatitis B virus [1]): 6.52 | remaining at 0.5 h, 1 µM [8]: 67.9% | Cmax [9]: 480 ng/mL | fraction unbound at 4 h, 5 µM [10]: 0.073 | pIC50 [11]: 4.30 | AUC(0-inf) [12]: 2100 ng·h/mL | clearance [13]: 34.2 mL/min/kg | selectivity ratio [14]: 53.3 | AUC(0-inf) [15]: 2500 ng·h/mL | inhibition (Hepatitis B virus [16]): Tde | AUC(0-t) [17]: 2080 ng·h/mL | remaining at 4 h, 5 µM [18]: 93.6% | Activity (Hepatitis B virus [19]): Active | pIC50 (Cytochrome P450 1A2): < 4.00 | AUC(0-t) [20]: 2450 ng·h/mL | pIC50 (Cytochrome P450 3A4): 4.39 | Activity (Hepatitis B virus [21]): Active | Activity (Hepatitis B virus [22]): Active | Activity (Hepatitis B virus [23]): Active | Vd [24]: 2.88 L/kg | pIC50 (Cytochrome P450 2D6): 4.53 | pIC50 (Cytochrome P450 2C19): 4.74 | half-life [25]: 73.2 min | bioavailability [26]: 84.2% | remaining at 4 h, 5 µM [27]: 84.6% | remaining at 0.5 h, 1 µM [28]: 68.1% | CC50 at 120 h [2]: 16 µM

Structure (SMILES): Nc1cc(F)c(S(=O)(=O)N2CCC(O)CC2)cc1C(=O)Nc1ccc(Cl)c(C(F)F)c1
pEC50 (Hepatitis B virus [1]): < 5.48 | CC50 at 120 h [2]: 30.1 µM

Structure (SMILES): Nc1cc(F)c(S(=O)(=O)N2CCC(O)CC2)cc1C(=O)Nc1ccc(F)cc1
pEC50 (Hepatitis B virus [1]): 6.24 | selectivity ratio [14]: 80.4 | CC50 at 120 h [2]: 45.8 µM

Structure (SMILES): Nc1cc(F)c(S(=O)(=O)N2CCC(O)CC2)cc1C(=O)Nc1ccc(Cl)c(F)c1
pEC50 (Hepatitis B virus [1]): 5.66 | selectivity ratio [14]: 9.3 | CC50 at 120 h [2]: 20.3 µM

Structure (SMILES): Nc1cc(F)c(S(=O)(=O)N2CCC(O)CC2)cc1C(=O)Nc1ccc(F)c(C(F)F)c1
half-life [3]: 310 min | pIC50 (Cytochrome P450 2C9): 4.60 | Tmax [4]: 1.33 h | fraction unbound at 4 h, 5 µM [5]: 0.029 | half-life at 1 µM [6]: 30.6 min | half-life at 1 µM [7]: 29.3 min | pEC50 (Hepatitis B virus [1]): 6.54 | remaining at 0.5 h, 1 µM [8]: 54.1% | Cmax [9]: 280 ng/mL | fraction unbound at 4 h, 5 µM [10]: 0.108 | pIC50 [11]: < 5.00 | AUC(0-inf) [12]: 1230 ng·h/mL | clearance [13]: 36 mL/min/kg | selectivity ratio [14]: 164 | AUC(0-inf) [15]: 2330 ng·h/mL | AUC(0-t) [17]: 1150 ng·h/mL | remaining at 4 h, 5 µM [18]: 100% | pIC50 (Cytochrome P450 1A2): 4.34 | AUC(0-t) [20]: 2310 ng·h/mL | pIC50 (Cytochrome P450 3A4): 4.68 | Vd [24]: 3.59 L/kg | pIC50 (Cytochrome P450 2D6): 4.57 | pIC50 (Cytochrome P450 2C19): 4.72 | half-life [25]: 153 min | bioavailability [26]: 49.9% | remaining at 4 h, 5 µM [27]: 99.6% | remaining at 0.5 h, 1 µM [28]: 40.5% | CC50 at 120 h [2]: 47.5 µM
